Results: ChEMBL document CHEMBL1926538, “3,5-Disubstituted-thiazolidine-2,4-dione analogs as anticancer agents: design, synthesis and biological characterization” (Eur J Med Chem, 2012)
Active and inactive are the calls of the source. No cut-off for these calls is given here.

Key:
U-937 [1] = test: Growth inhibition of human U937 cells after 24 hrs by MTS assay; type: functional, cell-based; details: U-937, 24 h
Procedure, shortened: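 Cells in RPMI 1640 with 10% heat-inactivated FBS, seeded 2 × 10⁴ cells/well and exposed 24 h. MTS reagent added, then 1 h further incubation at 37 °C, 5% CO₂. Formazan absorbance read at 490 nm. Viability expressed as percentage of untreated controls.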

U-937 [2] = test: Inhibition of PI3K-mediated Akt phosphorylation in human U937 cells at 0.3 to 30 uM after 1 hr by Western blot analysis; type: cell-based
[3] = target: RAF proto-oncogene serine/threonine-protein kinase (Homo sapiens) (UniProt P04049); test: Inhibition of raf-mediated ERK phosphorylation in human U937 cells at 0.3 to 30 uM after 1 hr by Western blot analysis; type: cell-based; details: U-937
Procedure, shortened: (§1)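 Cells in RPMI 1640 with 10% heat-inactivated FBS, 37 °C, 5% CO2; treated in growing medium (DU145 24 h; U937 1 h at 5 × 10⁵/mL). Lysed by sonication in SDS sample buffer with protease inhibitors plus 1 mM orthovanadate and pyrophosphate, boiled 5 min. Blots blocked in 5% milk, primary antibodies 1:1000 overnight at 4 °C, HRP secondary 1:2000, chemiluminescence; α-tubulin loading control.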

[4] = target: RAF proto-oncogene serine/threonine-protein kinase (Homo sapiens) (UniProt P04049); test: Inhibition of raf-mediated MEK phosphorylation in human U937 cells at 0.3 to 30 uM after 1 hr by Western blot analysis; type: cell-based; details: U-937; procedure, shortened: as §1
U-937 [5] = test: Growth inhibition of human U937 cells at 320 uM after 72 hrs by MTS assay; type: functional, cell-based
Procedure, shortened: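 U937 cells exposed 72 h, with or without AICA 320 µM, then MTS added. Absorbance read at 490 nm, expressed as percentage of untreated controls. Data are mean percentage viability, n = 6, error bars SEM.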

U-937 [6] = test: Cell cycle arrest in human U937 cells assessed as decrease in S-phase population after 24 hrs by propidium iodide staining-based flow cytometric analysis in presence of MEK inhibitor PD184352; type: functional
Procedure, shortened: (§2)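 Cells cultured in RPMI 1640 with 10% FBS and treated 24 h at the indicated concentrations. Stained with propidium iodide for 4 h at 4 °C in the dark. Flow cytometry gave the percentage of cells in G₀/G₁, S, G₂/M and sub-G₁ phases.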

U-937 [7] = test: Cell cycle arrest in human U937 cells assessed as accumulation at G2/M-phase after 24 hrs by propidium iodide staining-based flow cytometric analysis in presence of MEK inhibitor PD184352; type: functional; procedure, shortened: as §2

Sequence of RAF proto-oncogene serine/threonine-protein kinase (Homo sapiens) (P04049 whole entry): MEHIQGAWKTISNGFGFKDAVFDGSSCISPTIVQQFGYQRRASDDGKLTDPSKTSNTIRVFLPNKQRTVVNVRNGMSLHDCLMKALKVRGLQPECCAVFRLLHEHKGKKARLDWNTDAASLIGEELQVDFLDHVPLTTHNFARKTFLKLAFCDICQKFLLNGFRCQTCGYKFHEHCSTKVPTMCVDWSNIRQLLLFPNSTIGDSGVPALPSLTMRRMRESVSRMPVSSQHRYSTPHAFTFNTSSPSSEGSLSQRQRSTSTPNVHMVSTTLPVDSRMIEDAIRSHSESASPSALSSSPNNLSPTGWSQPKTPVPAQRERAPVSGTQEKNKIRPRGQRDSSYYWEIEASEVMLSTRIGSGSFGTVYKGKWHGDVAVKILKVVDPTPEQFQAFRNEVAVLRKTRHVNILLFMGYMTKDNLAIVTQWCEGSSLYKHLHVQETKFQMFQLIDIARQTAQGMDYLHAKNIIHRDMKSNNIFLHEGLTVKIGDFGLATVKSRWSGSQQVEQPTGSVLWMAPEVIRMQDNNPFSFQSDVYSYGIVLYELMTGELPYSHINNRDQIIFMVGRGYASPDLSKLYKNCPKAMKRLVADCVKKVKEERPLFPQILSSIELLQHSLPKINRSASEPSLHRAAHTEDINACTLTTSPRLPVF

Structure (SMILES) | IC50 (U-937 [1]) | also measured
O=C1S/C(=C\CCc2ccccc2)C(=O)N1CCN1CCOCC1 | > 30 µM | 
CC/C=C1\SC(=O)N(CCN)C1=O | > 30 µM | 
NCCN1C(=O)S/C(=C\CCc2cccnc2)C1=O | > 30 µM | 
NCCN1C(=O)S/C(=C\CCc2ccc3[nH]ccc3c2)C1=O | 27.7 µM | 
NCCN1C(=O)S/C(=C\CCc2c[nH]c3ccccc23)C1=O | 29.5 µM | 
NCCN1C(=O)SC(CCCc2ccccc2)C1=O (racemic) | > 30 µM | inhibition (U-937 [2]): inactive; inhibition [3]: inactive; inhibition [4]: inactive
CCOc1cccc(CC/C=C2\SC(=O)N(CCN)C2=O)c1 | 10 µM | 
NCCN1C(=O)c2ccc(Cc3ccccc3)cc2C1=O | > 30 µM | 
NC(=O)c1[nH]cnc1N |  | growth inhibition (GI) (U-937 [5]): inactive
CS(=O)(=O)Nc1ccc(CC/C=C2\SC(=O)N(CCN)C2=O)cc1 | > 30 µM | 
CCOc1ccccc1CC/C=C1\SC(=O)N(CCN)C1=O | 11.3 µM | 
NCCN1C(=O)S/C(=C\CCc2ccc([N+](=O)[O-])cc2)C1=O | > 30 µM | 
NCCN1C(=O)S/C(=C\CCc2ccccc2)C1=O | 10.4 µM | inhibition (U-937 [2]): inactive; inhibition [3]: inactive; inhibition [4]: inactive
NCCN1C(=O)S/C(=C\CCc2ccc(Cl)cc2)C1=O | 21.2 µM | 
O=C(O)CN1C(=O)S/C(=C\CCc2ccccc2)C1=O | > 30 µM | 
COc1ccc(CC/C=C2\SC(=O)N(CCN)C2=O)cc1 | 9.4 µM | 
NCCN1C(=O)S/C(=C\CCc2cccc([N+](=O)[O-])c2)C1=O | 24.4 µM | 
O=C1S/C(=C\CCc2ccccc2)C(=O)N1CCO | 11.3 µM | 
CCOc1ccc(CC/C=C2\SC(=O)N(CCN)C2=O)cc1 | 9.6 µM | 
NCCN1C(=O)S/C(=C\CCC2CC2)C1=O | 14.1 µM | 
NCCN1C(=O)S/C(=C\CCc2ccc(S(N)(=O)=O)cc2)C1=O | > 30 µM | 
O=C(NOCC1CC1)c1ccc(F)c(F)c1Nc1ccc(I)cc1Cl |  | Activity (U-937 [6]): Active; Activity (U-937 [7]): Active
